pIC50: −log10 of the molar value. Calls of active or inactive are those of the source. The rule behind the calls is not given here.
How the values were obtained:
K562 = experiment: Cytotoxicity against human K562 cells after 96 hrs by trypan blue exclusion assay; type: functional, cell-based; details: Homo sapiens, K562, 96 h
Method in brief: (§1)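 Cells grown in DMEM or RPMI with 10% FBS and penicillin-streptomycin, seeded at 1.0 × 10⁵ cells/mL/well in 6-well dishes. Compound added at a range of concentrations 24 h after seeding. Viable cells counted by trypan blue exclusion from duplicate wells after 96 h of exposure; dose-response end point.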

[1] = Cytotoxicity against human U87 cells after 96 hrs by trypan blue exclusion assay; type: functional, cell-based, U-87MG ATCC; details: U-87 MG
Method in brief: (§2)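 Cells grown in DMEM or RPMI with 10% FBS and 1 unit/mL penicillin-streptomycin, seeded at 1.0 × 10⁵ cells/mL/well in 6-well dishes; compound added 24 h later at various concentrations. After 96 h of treatment, viable cells counted by trypan blue exclusion in duplicate wells; dose-response end point.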

[2] = Cytotoxicity against human RF1 cells after 96 hrs by trypan blue exclusion assay; type: functional, cell-based; details: RF1, 96 h; method in brief: as §2
A549 [3] = experiment: Cytotoxicity against human A549 cells after 96 hrs by trypan blue exclusion assay; type: functional, cell-based; details: A549, 96 h; method in brief: as §1
AGS = experiment: Cytotoxicity against human AGS cells after 96 hrs by trypan blue exclusion assay; type: functional, cell-based; method in brief: as §1
CEM/C2 = experiment: Cytotoxicity against multidrug-resistant human CEM/C2 cells assessed as cell viability after 96 hrs by trypan blue exclusion; type: functional, cell-based; details: CEM/C2, 96 h; method in brief: as §2
NCI-H187 = experiment: Cytotoxicity against human NCI-H187 cells after 96 hrs by trypan blue exclusion assay; type: functional, cell-based; details: NCI-H187, 96 h; method in brief: as §1
LP-1 = experiment: Cytotoxicity against human LP-1 cells after 96 hrs by trypan blue exclusion assay; type: functional, cell-based; details: LP-1, 96 h; method in brief: as §1
[4] = Cytotoxicity against multidrug-resistant human MES-SA/Dx5 cells assessed as cell viability after 96 hrs by trypan blue exclusion; type: functional, cell-based; details: MES-SA/Dx5, 96 h; method in brief: as §2
DU-145 [5] = experiment: Cytotoxicity against human DU145 cells after 96 hrs by trypan blue exclusion assay; type: functional, cell-based; details: Homo sapiens, DU-145, 96 h; method in brief: as §1
[6] = Cytotoxicity against human […] cells after 96 hrs by trypan blue exclusion assay; type: functional, cell-based; method in brief: as §2
HCT-116 = experiment: Cytotoxicity against human HCT116 cells after 96 hrs by trypan blue exclusion assay; type: functional, cell-based; details: HCT-116, 96 h; method in brief: as §1
DLD-1 = experiment: Cytotoxicity against human DLD1 cells after 96 hrs by trypan blue exclusion assay; type: functional, cell-based; details: DLD-1, 96 h; method in brief: as §1
COLO 205 = experiment: Cytotoxicity against human COLO205 cells after 96 hrs by trypan blue exclusion assay; type: functional, cell-based; details: COLO 205, 96 h; method in brief: as §1
MIA PaCa-2 = experiment: Cytotoxicity against human MIAPaCa2 cells after 96 hrs by trypan blue exclusion assay; type: functional, cell-based; details: MIA PaCa-2, 96 h; method in brief: as §1
[7] = Cytotoxicity against human RF48 cells after 96 hrs by trypan blue exclusion assay; type: functional, cell-based; details: RF48, 96 h; method in brief: as §2
[8] = Cytotoxicity against human GRANTA-519 cells after 96 hrs by trypan blue exclusion assay; type: functional, cell-based; details: Granta-519, 96 h; method in brief: as §1
Raji = experiment: Cytotoxicity against human Raji cells after 96 hrs by trypan blue exclusion assay; type: functional, cell-based; method in brief: as §2
PC-3 = experiment: Cytotoxicity against human PC3 cells after 96 hrs by trypan blue exclusion assay; type: functional, cell-based; details: PC-3, 96 h; method in brief: as §1
[9] = Cytotoxicity against multidrug-resistant human 2008/17/4 cells assessed as cell viability after 96 hrs by trypan blue exclusion; type: functional, cell-based; method in brief: as §2
T47D = experiment: Cytotoxicity against human T47D cells after 96 hrs by trypan blue exclusion assay; type: functional, cell-based; method in brief: as §2
OPM-2 = experiment: Cytotoxicity against human OPM2 cells after 96 hrs by trypan blue exclusion assay; type: functional, cell-based; details: OPM-2, 96 h; method in brief: as §1
2008 = experiment: Cytotoxicity against human 2008 cells assessed as cell viability after 96 hrs by trypan blue exclusion; type: functional, cell-based; details: Homo sapiens, 2008, 96 h; method in brief: as §1
Daudi = experiment: Cytotoxicity against human Daudi cells after 96 hrs by trypan blue exclusion assay; type: functional, cell-based; method in brief: as §1
NCI-H1975 = experiment: Cytotoxicity against human NCI-H1975 cells after 96 hrs by trypan blue exclusion assay; type: functional, cell-based; details: NCI-H1975, 96 h; method in brief: as §1
CCRF-CEM = experiment: Cytotoxicity against human CEM cells assessed as cell viability after 96 hrs by trypan blue exclusion; type: functional, cell-based; method in brief: as §1
U-266 = experiment: Cytotoxicity against human U266 cells after 96 hrs by trypan blue exclusion assay; type: functional, cell-based; details: U-266, 96 h; method in brief: as §2
MCF7 = experiment: Cytotoxicity against human MCF7 cells after 96 hrs by trypan blue exclusion assay; type: functional, cell-based; details: MCF7, 96 h; method in brief: as §1
[10] = Cytotoxicity against human COLO320 cells after 96 hrs by trypan blue exclusion assay; type: functional, cell-based; details: COLO 320, 96 h; method in brief: as §1
OVCAR-3 = experiment: Cytotoxicity against human OVCAR3 cells after 96 hrs by trypan blue exclusion assay; type: functional, cell-based; details: OVCAR-3, 96 h; method in brief: as §1
[11] = Cytotoxicity against human MES-SA cells assessed as cell viability after 96 hrs by trypan blue exclusion; type: functional, cell-based; method in brief: as §1
BT-20 = experiment: Cytotoxicity against human BT20 cells after 96 hrs by trypan blue exclusion assay; type: functional, cell-based; details: BT-20, 96 h; method in brief: as §1
MOLT-4 = experiment: Cytotoxicity against human MOLT4 cells after 96 hrs by trypan blue exclusion assay; type: functional, cell-based; details: MOLT-4, 96 h; method in brief: as §1
NCI-H417 = experiment: Cytotoxicity against human NCI-N417 cells after 96 hrs by trypan blue exclusion assay; type: functional, cell-based; details: NCI-H417, 96 h; method in brief: as §1
SW480 = experiment: Cytotoxicity against human SW480 cells after 96 hrs by trypan blue exclusion assay; type: functional, cell-based; details: SW480, 96 h; method in brief: as §2
HCT-15 = experiment: Cytotoxicity against human HCT15 cells after 96 hrs by trypan blue exclusion assay; type: functional, cell-based; details: HCT-15, 96 h; method in brief: as §1
BT-474 = experiment: Cytotoxicity against human BT474 cells after 96 hrs by trypan blue exclusion assay; type: functional, cell-based; details: BT-474, 96 h; method in brief: as §1
NCI-H157 = experiment: Cytotoxicity against human NCI-H157 cells after 96 hrs by trypan blue exclusion assay; type: functional, cell-based; details: NCI-H157, 96 h; method in brief: as §1
[12] = Cytotoxicity against human NAMALWA cells after 96 hrs by trypan blue exclusion assay; type: functional, cell-based; details: NAMALVA; method in brief: as §1
SK-BR-3 = experiment: Cytotoxicity against human SKBR3 cells after 96 hrs by trypan blue exclusion assay; type: functional, cell-based; details: SK-BR-3, 96 h; method in brief: as §2
[13] = Cytotoxicity against human Z138C cells after 96 hrs by trypan blue exclusion assay; type: functional, cell-based; method in brief: as §2
A549 [14] = experiment: Induction of apoptosis in human A549 cells assessed as cell viability at 0.25 uM after 24 hrs by fluorescence assay; type: functional, cell-based
Method in brief: (§3)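 A549 cells seeded at 3,600 cells/well in DMEM + 10% FBS, adhered overnight at 37 °C, then exposed to varying compound concentrations or DMSO for 24 h. Viability read first as fluorescence 3 h after CellTiter-Blue addition. Caspase-Glo 3/7 was then added to the same wells, developed 2 h at room temperature, and luminescence read; n=3.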

DU-145 [15] = experiment: Induction of apoptosis in human DU145 cells assessed as PARP1 cleavage at 0.25 to 5 uM after 48 hrs by Western blot analysis; type: functional, cell-based
Method in brief: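 DU145 or HFL-1 cells plated at 3.0 × 10⁶ per […], treated 24 h later with DMSO or compound for 48 h. Frozen pellets lysed in 1% NP40/PBS with protease inhibitors. Equal protein run on 10% SDS-PAGE, transferred to nitrocellulose, probed with anti-PARP antibody, ECL detection.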

A549 [16] = experiment: Induction of apoptosis in human A549 cells assessed as caspase 3/7 activity at 0.25 uM after 24 hrs by luminescence assay; type: functional, cell-based; method in brief: as §3
DU-145 [17] = experiment: Cell cycle arrest in human DU145 cells assessed as accumulation of cells in G2/M phase after 24 hrs by propidium iodide staining-based flow cytometric analysis; type: functional
Method in brief: (§4)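 DMEM with 10% FBS; 1.0 × 10⁶ cells/dish, treated 24 h after plating and harvested 24 h after treatment. Trypsinized cells were pooled with floating cells, PBS-washed and fixed in ice-cold 70% ethanol for ≥24 h. Cells were stained with propidium iodide plus RNase A for 30 min at 37 °C. DNA content was read by flow cytometry with cell-cycle modelling.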

DU-145 [18] = experiment: Cell cycle arrest in human DU145 cells assessed as accumulation of cells containing subG1 content of DNA at 0.1 to 1 uM after 24 hrs by propidium iodide staining-based flow cytometric analysis; type: functional; method in brief: as §4

COc1cc(OC)c(/C=C/S(=O)(=O)Cc2ccc(OC)c(N)c2)c(OC)c1
pIC50 (K562): 8.60 | pIC50 [1]: 8.52 | pIC50 [2]: 8.70 | pIC50 (A549 [3]): 8.52 | pIC50 (AGS): 8.52 | pIC50 (CEM/C2): 8.00 | pIC50 (NCI-H187): 8.40 | pIC50 (LP-1): 8.52 | pIC50 [4]: 8.40 | pIC50 (DU-145 [5]): 8.40 | pIC50 [6]: 8.52 | pIC50 (HCT-116): 8.52 | pIC50 (DLD-1): 8.30 | pIC50 (COLO 205): 8.30 | pIC50 (MIA PaCa-2): 8.52 | pIC50 [7]: 9.00 | pIC50 [8]: 8.52 | pIC50 (Raji): 8.70 | pIC50 (PC-3): 8.22 | pIC50 [9]: 8.52 | pIC50 (T47D): 8.52 | pIC50 (OPM-2): 8.52 | pIC50 2008: 8.52 | pIC50 (Daudi): 8.52 | pIC50 (NCI-H1975): 8.52 | pIC50 (CCRF-CEM): 8.00 | pIC50 (U-266): 8.52 | pIC50 (MCF7): 9.00 | pIC50 [10]: 8.52 | pIC50 (OVCAR-3): 8.52 | pIC50 [11]: 8.40 | pIC50 (BT-20): 7.52 | pIC50 (MOLT-4): 8.40 | pIC50 (NCI-H417): 8.52 | pIC50 (SW480): 8.30 | pIC50 (HCT-15): 8.52 | pIC50 (BT-474): 8.70 | pIC50 (NCI-H157): 8.40 | pIC50 [12]: 8.30 | pIC50 (SK-BR-3): 8.52 | pIC50 [13]: 8.52

COc1cc(OC)c(/C=C/S(=O)(=O)Cc2ccc(OC)c(NCC(=O)O)c2)c(OC)c1
Activity (A549 [14]): Active | Activity (DU-145 [15]): Active | Activity (A549 [16]): Active | Activity (DU-145 [17]): Dose-dependent effect | Activity (DU-145 [18]): Active
